Screening results (PubChem BioAssay)
An excerpt weighted towards active compounds, which were near 2.6% of everything screened.
T cell HTS – modulators of CD8 T cell-vesicle binding, primary screen, mouse 2C CD8+ T cells, flow cytometry. response (vesicle binding), % at 7 µM. actives 0.068% (n = 330,000). 2C CD8+ T cell-vesicle binding; hits give low values;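 active = response, share of CD8 T cells binding vesicles, and their 90th percentile fluorescence all below set limits, cut at about 80% in these data, passing the limit was not always enough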;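 note: values below 100% mean blocked vesicle binding to the CD8+ T cells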
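Also added: QL9-peptide-loaded Drosophila micro-vesicles bearing Ld, ICAM-1 and B7-1; Test system: purified 2C TCR transgenic mouse naive CD8+ T cells; Measured by: cytometric PE anti-B7-1 and Alexa647 anti-CD8 signals after 1% paraformaldehyde fixation; Timing: binding step 1.5 h, 37 °C, antibody labelling 20 min, ice.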
EP2 mod – EP2 receptor modulators, cAMP readout, primary screen, cell-based, HTRF cAMP, PGE2 stimulation. Prostaglandin E2 receptor EP2 subtype (Homo sapiens), P43116. EP2-expressing cells, cAMP HTRF FRET, PGE2 co-stimulation. actives 0.83% (n = 260,000). induction, % at 25 µM;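 active = compounds whose cAMP rise, as percent of the full-agonist control response, exceeds 60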;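 note: rat C6 glioma line stably carrying human EP2 under a CMV promoter; the protocol text gives 20 µM as final concentration; 100% = response of wells given 1 µM PGE2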
MC4R antagonist – MC4R antagonists of cAMP signaling, primary screen, cell-based, TR-FRET, antagonist arm of biased-ligand search | MC4R-expressing cells, MTII-stimulated cAMP, LANCE TR-FRET | inhibition, % at 6.5 µM | actives 0.48% (n = 360,000) | AID 540295, 2011;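 active = inhibition above its plate's cutoff, the mean of tested wells on that plate plus 3 SD, cut at about 29% in these data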;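 note: 0% = Melanotan II alone and 100% = Melanotan II plus saturating MCL0020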
Target sequence (P32245 whole entry, looked up): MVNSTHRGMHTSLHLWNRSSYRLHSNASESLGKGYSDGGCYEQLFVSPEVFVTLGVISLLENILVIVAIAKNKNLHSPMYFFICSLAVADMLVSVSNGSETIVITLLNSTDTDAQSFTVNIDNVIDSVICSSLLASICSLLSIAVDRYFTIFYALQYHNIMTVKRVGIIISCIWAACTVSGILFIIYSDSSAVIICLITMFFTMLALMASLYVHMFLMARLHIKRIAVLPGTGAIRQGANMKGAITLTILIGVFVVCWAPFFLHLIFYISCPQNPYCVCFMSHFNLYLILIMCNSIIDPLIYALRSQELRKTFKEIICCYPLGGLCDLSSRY
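System: U2OS cells stably expressing human melanocortin 4 receptor (MC4R). Reagent: Melanotan II challenge after compound preincubation. Doses: 6.5 µM. Times: 30-min compound, 1-h challenge, 1-h detection, room temperature. Measured by: TR-FRET with Eu-cAMP and labeled anti-cAMP, 671 nm. Replicates: singlicate.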
Granule exo inh – LAMP-1 surface exposure blockers, TALL-104 cells – cell-based, flow cytometry, MLPCN library, primary screen; inhibition, % at 10 µM; actives 0.66% (n = 360,000); TALL-104 LAMP-1 surface exposure; cells stimulated with thapsigargin and PMA; AID 651702, 2012;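 active = inhibition above about 55%, limit read from the data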
MC4R ag barr – MC4R agonists recruiting beta-arrestin, primary screen, cell-based, luminescence, agonist arm of biased-ligand search. actives 0.98% (n = 360,000). AID 540308, 2011. U2OS MC4R beta-arrestin complementation; percent of melanotan II response, DMSO zero. Melanocortin receptor 4 (Homo sapiens), P32245. activation, % at 8.9 µM;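 active = activation above a per-plate cutoff, the mean activation of sample wells on that plate plus 3 SD, cut at about 8% in these data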
PGE2 EP2 inh – human EP2 receptor antagonists, primary screen, TR-FRET cAMP, C6 glioma cells; inhibition, % at 25 µM; AID 1422, 2008; Prostaglandin E2 receptor EP2 subtype (Homo sapiens), P43116; actives 0.52% (n = 260,000); C6 glioma cells expressing human EP2; cells stimulated with saturating PGE2;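 active = percent inhibition above 40 after rounding to a whole number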;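 note: rat C6 glioma host cells with rolipram phosphodiesterase inhibitor present; the protocol text gives 20 µM as final concentration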
Exocytosis CP01 – inhibitors of lytic granule exocytosis, confirmation, TALL-104 cells, flow cytometry, Cherry Pick01; inhibition, % at 10 µM; actives 11% (n = 1,500); LAMP-1 externalization; stimulated with PMA plus thapsigargin; shares compounds with Granule exo inh; in the data active = inhibition above about 60%;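 note: 0% = stimulated vehicle wells and 100% = unstimulated wells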
* = called active by the depositor; i = inactive; . = not tested or not shown.

SMILES	T cell HTS	EP2 mod	MC4R antagonist	Granule exo inh	MC4R ag barr	PGE2 EP2 inh	Exocytosis CP01
CCOC(=O)C1(CCc2ccccc2)CCN(Cc2cc(OC)c(OC)cc2OC)CC1	192	.	6	64*	0	.	-2
COc1ccc(CC(=O)Nc2cc(Cl)ccc2N2CCCC2)cc1	200	.	10	67*	2	.	-4
CC(C)NC(=O)C1(c2ccccc2)CCOCC1	446	23	0	-2	-1	13	.
COc1ccc(Br)cc1CNC(=O)C1CCCN(S(=O)(=O)N2CC(C)CC(C)C2)C1 (stereo not drawn)	i	.	1	70*	-2	.	-5
Cc1ccc(C)c(NC(=O)c2nc(-c3ccccc3)n(-c3ccccc3)n2)c1	388	45	8	68*	-2	-1	4
COc1cc2c(cc1OC)C(c1ccc(-c3ccc(Cl)c(Cl)c3)o1)=NCC2	292	5	-4	94*	1	10	91*
COC(=O)C1=C(C)N(Cc2ccco2)C(=O)N[C@@H]1c1cccc(C(F)(F)F)c1	525	22	.	.	.	.	.
O=C(c1cccs1)N(CC1CCCO1)c1nc(-c2ccccc2)cs1 (stereo not drawn)	292	58	9	2	0	4	.
CCOc1ccc(CCNC(=O)c2ccc(CS(=O)Cc3ccccc3Cl)o2)cc1 (stereo not drawn)	530	.	3	1	-1	.	.
CCOc1ccc(CCNC(=O)c2ccc(CNS(=O)(=O)c3ccccc3)cc2)cc1OCC	195	-47	15	4	-1	5	.
Cc1onc(-c2c(F)cccc2Cl)c1C(=O)Nc1sc2c(c1C(N)=O)CCC2	332	50	-4	56*	-1	7	7
COCCCn1c(SCc2ccccc2)nc2cc(OC)c(OC)cc2c1=N	313	13	-11	84*	3	9	-13
CC(=O)Nc1cccc(OCC(=O)Nc2ccccc2)c1	349	-11	-1	-1	0	.	.
O=C1CC/C=C\C[C@@H](CC(=O)N(CCO)Cc2ccccc2)C(=O)N[C@H](Cc2ccccc2)CO1	578	.	9	81*	1	.	-15
COc1ccc(CN(C)CC2CCCN(CCc3ccc(F)cc3)C2)cc1OC (stereo not drawn)	206	.	8	60*	-1	.	-14
CC(=O)c1c(O)cc(C)n(Cc2ccccc2)c1=O	496	.	-1	-3	1	4	.
CCOC(=O)c1cc(C(=O)c2cccs2)n2ccc(C(C)=O)cc12	338	64*	8	97*	-1	10	-2
COc1ccc(CC(N)c2csc(NC(=O)Nc3ccc(OC)cc3)n2)cc1 (stereo not drawn)	.	.	7	-11	1	.	.
CSCc1ccc(C(=O)NCc2ccc(C)cc2)cc1	279	-22	11	4	-1	7	.
NC1=NC[C@H](Cc2ccccc2)N1CC1CCCCC1	477	.	-2	6	-1	10	.
COc1cc(CN(C)CC2CCCN(CCc3ccccc3F)C2)cc(Cl)c1OC (stereo not drawn)	305	.	7	56*	2	.	-4
COc1ccc(-c2cc(-c3ccccc3)c(C#N)c(S(C)=O)n2)cc1 (stereo not drawn)	266	-16	7	64*	-2	9	-4
O=S(=O)(Nc1cccc(S(=O)(=O)N2CCCCCC2)c1)c1ccccc1	162	16	16	74*	-4	4	-5
COc1ccccc1N1CCN(C(=O)c2sc3nc(-c4ccccc4)cn3c2C)CC1	225	-34	8	3	1	11	.
COc1ccc(-c2csc3ncnc(N4CCN(c5ccccc5)CC4)c23)cc1	202	.	-1	70*	-1	.	-10
SMILES	T cell HTS	EP2 mod	MC4R antagonist	Granule exo inh	MC4R ag barr	PGE2 EP2 inh	Exocytosis CP01
Cc1cc(Nc2cccc(Cl)c2)c2ccccc2n1	242	.	2	78*	0	.	-8
CN1CCN(c2cc(-c3ccccc3)nc3cc(-c4ccc(F)cc4)nn23)CC1	172	-5	9	103*	3	14	100*
COc1ccccc1CN1C[C@@H]2C[C@@H](C3=Cc4cc(Cl)ccc4OC3)N3CCC[C@@]23C1=O	366	12	17	56*	5	9	-2
COc1ccc(OCC(O)CN(CCO)CC(O)Cn2ccc3ccccc32)cc1 (stereo not drawn)	406	-33	4	22	8	7	.
COc1ccc2nc3c(nc2c1)CCCC3	193	.	5	-1	0	.	.
COC(=O)c1ccc(Cn2nnc3c(=O)[nH]c(C4CCCN(S(=O)(=O)c5ccccc5Cl)C4)nc32)cc1 (stereo not drawn)	811	.	-27	57*	1	.	-8
O=C(CCS(=O)(=O)c1ccccc1)N1CCCc2ccccc21	288	.	14	74*	-1	.	9
Cn1c(SCc2cccc(C#N)c2)nc2ccccc2c1=O	212	.	1	71*	2	.	-4
CC(C)Nc1nc(NCCOc2ccccc2Cl)c2sc(-c3ccccc3)cc2n1	.	.	17	58*	1	.	37
CN1CCN(Cc2c(O)ccc3occ(C(=O)c4ccccc4)c23)CC1	435	1	4	0	-1	8	.
COc1cnc(SC(C)C)[nH]c1=O	125	13	3	0	-2	2	.
CC(Nc1nc(-c2cccnc2)nc2ccccc12)c1ccc(F)cc1 (stereo not drawn)	638	.	3	65*	1	.	-3
COc1ccc(-c2nnc(N(C)C(=O)c3ccno3)s2)cc1	641	-3	0	-2	-1	10	.
COc1cc(CN2CCN(C(c3ccccc3)c3ccccc3)CC2)cc(OC)c1OC	266	.	0	64*	1	.	-11
COc1cccc(N2CCN(C(=O)c3cccc(NC4=NC5CS(=O)(=O)CC5S4)c3)CC2)c1 (stereo not drawn)	369	.	5	0	0	.	.
CCC1=C2CC[C@H]3C(=O)N(C)C(=O)[C@H]3[C@H]2[C@@]2(Cc3ccccc3)C(=NCC(=O)OC)OC(=O)N2C1=O	254	19	-3	84*	0	9	-15
COC(=O)c1sc2nc(CSc3ccc(Br)cc3)[nH]c(=O)c2c1C	604	29	11	-2	8	10	.
